High-throughput results (PubChem BioAssay)
Most compounds without a hit are left out; they make up all but 1.8% or so of the library.
CHRM4 PAM = human M4 muscarinic receptor positive allosteric modulators, primary screen, CHO-K1 cells, Fluo-8 calcium fluorescence; Muscarinic acetylcholine receptor M4 (Homo sapiens), P08173; CHO-K1 hM4/Gqi5, ACh EC20; 0% = ACh EC20, 100% = maximal ACh; activation, % at 3 µM; hit rate 0.4% among 360,000;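 active = activation above its plate's cutoff, the mean activation of sample wells plus 3 SD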
CHRM5 PAM = human M5 muscarinic receptor positive allosteric modulators, primary screen, CHO-K1 cells, Fluo-8 calcium fluorescence; activation, % at 3 µM; CHO-K1 hM5, ACh EC20 PAM; 0% = ACh EC20, 100% = ACh EC100; hit rate 0.3% among 360,000; AID 624038, 2012; Muscarinic acetylcholine receptor M5 (Homo sapiens), P08912;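 active = activation above the run cutoff, the mean activation of all test compounds plus 3 SD, cut at about 18% in these data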
Target sequence (P08912 whole entry, looked up): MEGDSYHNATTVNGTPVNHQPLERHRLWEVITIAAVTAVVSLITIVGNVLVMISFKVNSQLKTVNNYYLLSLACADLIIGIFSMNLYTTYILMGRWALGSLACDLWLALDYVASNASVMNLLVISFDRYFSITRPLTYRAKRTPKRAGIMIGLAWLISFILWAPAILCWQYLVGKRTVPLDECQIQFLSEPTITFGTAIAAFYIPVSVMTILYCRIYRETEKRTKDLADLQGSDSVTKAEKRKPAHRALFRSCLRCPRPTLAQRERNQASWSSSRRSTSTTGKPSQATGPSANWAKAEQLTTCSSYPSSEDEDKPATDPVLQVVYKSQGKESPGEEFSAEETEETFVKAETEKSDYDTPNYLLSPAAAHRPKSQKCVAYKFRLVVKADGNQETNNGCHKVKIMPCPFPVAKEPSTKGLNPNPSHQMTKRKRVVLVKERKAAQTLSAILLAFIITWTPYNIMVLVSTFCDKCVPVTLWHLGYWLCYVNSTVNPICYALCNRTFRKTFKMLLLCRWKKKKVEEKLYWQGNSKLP
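Test system: CHO-K1 hM5 cells / Doses: single-point, 3 µM nominal / Times: Post-acetylcholine fluorescence recording 140 s / Technique: Fluo-8 calcium fluorescence / Measure: Max/basal fluorescence ratio as % of EC20–EC100 ACh window / Benchmarks: low control EC20 acetylcholine (0%), high control EC100 acetylcholine (100%) / Replicates: one well per compound, no replicates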
CHRM5 agonist = human M5 muscarinic receptor agonists, primary screen, CHO-K1 cells, Fluo-8 calcium fluorescence; AID 624037, 2012; CHO-K1 hM5 cells; 0% DMSO wells, 100% maximal acetylcholine response; hit rate 0.19% among 360,000; activation, % at 3 µM;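 active = activation above the run's mean over test compounds plus 3 SD, cut at about 23% in these data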;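 also: signal is peak over basal fluorescence ratio across the kinetic read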
CHRM4 antagonist = human M4 muscarinic receptor antagonists, primary screen, CHO cells, Fluo-8 calcium fluorescence; Muscarinic acetylcholine receptor M4 (Homo sapiens), P08173; CHO-hM4 cells, ACh EC80; inhibition, % at 3 µM; hit rate 0.73% among 360,000; AID 624125, 2012;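 active = inhibition above its plate's cutoff, the mean inhibition of sample wells plus 3 SD, cut at about 27% in these data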
CHRM4 agonist = human M4 muscarinic receptor agonists, primary screen, CHO-K1 cells, Fluo-8 calcium fluorescence; AID 624127, 2012; CHO-K1 hM4/Gqi5; vehicle 0%, full acetylcholine response 100%; hit rate 0.14% among 360,000; activation, % at 3 µM; Muscarinic acetylcholine receptor M4 (Homo sapiens), P08173;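 active = activation above the run mean over all test wells plus 3 SD, cut at about 32% in these data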;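 also: peak over basal fluorescence ratio per well then scaled between controls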
M5 antag = human M5 muscarinic receptor antagonists, primary screen, CHO cells, Fluo-8 calcium fluorescence; Muscarinic acetylcholine receptor M5 (Homo sapiens), P08912; CHO-hM5 cells, ACh EC80; inhibition, % at 3 µM; hit rate 0.59% among 360,000; AID 624040, 2012;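 active = inhibition above a per-plate cutoff, the mean of that plate's test compounds plus 3 SD, cut at about 27% in these data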
Large screens that a line does not name were inactive.

NC(=O)c1ccsc1NC(=O)COC(=O)/C=C/c1ccc([N+](=O)[O-])cc1	none
Cc1ccc(NC2CCCN(C(=O)c3cc4ncccn4n3)C2)cc1C (configuration not stated)	none
Cc1ccc(COC(=O)CCCN=C2NS(=O)(=O)c3ccccc32)cc1	none
Cc1nc(NC(=O)Nc2ccc(Cl)cc2)sc1C	CHRM4 antagonist 28
COc1ccc(/C=C(/NC(=O)c2ccco2)C(=O)NCc2ccco2)cc1OC	CHRM4 PAM 25.5
CC(C)[N+](C)(CCOC(=O)C1c2ccccc2Oc2ccccc21)C(C)C	CHRM4 antagonist 100, M5 antag 98
Cc1nnc(NC(=O)c2sc3nc(-c4cccs4)cc(C(F)(F)F)c3c2N)s1	CHRM4 agonist 34
CCOC(=O)C(C#N)C(=N)C1C(=O)OC2CCCCC21 (configuration not stated)	none
CCn1c(N)c(C(=O)Nc2ccccc2C(=O)OC)sc1=S	CHRM4 PAM 37
O=C(CCN1C(=O)c2ccccc2S1(=O)=O)Nc1ccc(F)c([N+](=O)[O-])c1	none
COc1ccc(N2CCN(C(=O)CSc3nnc(NC(=O)C4CC4)s3)CC2)cc1	none
CCCCN1C(=O)/C(=C/C=C2\Oc3ccccc3N2CC)SC1=S	CHRM5 agonist 48
CCOC(=O)C(Cc1ccnc2ccccc12)=NO	none
CSc1ccccc1NC(=O)CN(C)C(=O)COc1ncnc2ccccc12	none
CSC(=Nc1ccccc1)N=C(SCc1ccccc1)N(C)C	CHRM4 antagonist 46
C=CCN(c1ccc(OC)cc1)S(=O)(=O)c1ccc(Cl)c(C(=O)OCC(=O)NC2CC2)c1	none
CCCCCCCCCCn1ccc(=N)cc1	CHRM4 antagonist 38.1
Cc1ccc(C)c(CN2C(=O)CSc3ccc(C(=O)NCCN4CCOCC4)cc32)c1	none
O=C(CCCn1c(=O)[nH]c2ccsc2c1=O)N1CCCCC1	CHRM5 PAM 25.8
O=C(c1ccc(CSc2nc3ccncc3[nH]2)cc1)N1CCN(c2cccc(Cl)c2)CC1	M5 antag 35.5
Nc1nonc1C(=O)NCCNCc1ccccc1OCc1ccccc1F	none
COc1ccc(S(=O)(=O)Nc2ccccc2C(=O)Nc2nc(-c3ccc(F)cc3)cs2)cc1OC	CHRM4 antagonist 32.6, M5 antag 43.0
Cc1ccc(NC(=S)N2CC(C)OC(C)C2)cc1C (configuration not stated)	none
Cc1ccccc1OCCC(=O)Nc1cc(S(=O)(=O)N2CCCCC2)ccc1N1CCN(C)CC1	CHRM4 agonist 55.9
CCOC(=O)c1c(C)cc2c(CO)n[nH]c(=O)c2c1C	none
CCCCn1c(N)c(N(C(=O)CSc2nnnn2-c2ccccc2)C2CCCC2)c(=O)[nH]c1=O	none
Cc1ccc2cc(CN(CCN(C)C)C(=S)Nc3ccccc3)c(=O)[nH]c2c1C	CHRM5 agonist 43, M5 antag 37
O=C1C2C3C=CC(CC3)C2C(=O)N1c1ccccc1 (configuration not stated)	none
Clc1cccc2c1Sc1ccccc1CC2N1CCNCC1 (configuration not stated)	CHRM4 antagonist 68, M5 antag 78
CCC1=NN2C(=N)/C(=C/c3cc(C)n(Cc4ccccc4)c3C)C(=O)N=C2S1	CHRM5 agonist 24, CHRM4 agonist 53
CS(=O)(=O)N1CCC(C(=O)NCc2ccc(Cl)cc2)CC1	none
Cc1ccc(NC(=O)C2CC(=O)Nc3ncnn32)cc1Cl (configuration not stated)	none
COC(=O)c1cnn(-c2ccccc2)c1/C=N/NC(=S)Nc1ccccc1	none
CCOC(=O)C1CCCN(C(=S)NC2CCCC2)C1 (configuration not stated)	none
CCCCCCCCN1C(=O)[C@H](CC(=O)NCc2cccc(C(F)(F)F)c2)C[C@@]2(C(=O)OC)CC(C)(C)CC=C12	none
CC(C)c1ccc(-n2c(-c3ccccc3)c[n+]3c2CCc2ccccc2-3)cc1	CHRM4 antagonist 28.9, M5 antag 28.9
O=C(NCCCc1ccccc1)c1ccc(Br)o1	CHRM4 PAM 31
CN(C)Cc1cc(C(C)(C)c2ccccc2)ccc1O	M5 antag 29
COc1ccc(S(=O)(=O)N2CCOC23CCN(S(=O)(=O)c2ccc(F)cc2)CC3)cc1	CHRM4 antagonist 29
Cc1cccc(CN(C(=S)Nc2c(C)cccc2C)c2cccnc2)c1	CHRM5 PAM 18.2
O=C(NCCCCc1ccccc1)c1ccc(Br)o1	none
CN(C)/C=C(\C#N)C(=O)N/N=C/c1ccccc1	CHRM5 PAM 18
O=S(=O)(c1ccc(NC(=S)NCc2cccnc2)cc1)N1CCCCC1	CHRM4 antagonist 38
CCN(CC(=O)Nc1ccc2c(c1)OCCO2)C(=O)/C=C/c1cccc(OC)c1OC	CHRM5 agonist 25
O=C(CN(Cc1ccccc1)C(=O)c1csnn1)NCc1ccc2c(c1)OCO2	CHRM5 PAM 28.1
CCCCCn1c(=O)[nH]c2cc(C(=O)NCCc3ccc(OC)c(OC)c3)ccc2c1=O	none
COc1ccc(C(=O)Nc2ccc(N3CCN(C(=O)C(C)C)CC3)cc2)cc1[N+](=O)[O-]	CHRM4 PAM 22.7
Nc1nc(-c2ccc3c(c2)CCCC3)cs1	CHRM5 PAM 20
CCc1ccc(NC(=O)CS(=O)CC(=O)NCC2OCCc3ccccc32)cc1 (configuration not stated)	none
CC(C)NC(=O)CN1CCN(C(=O)c2ccc3oc(CCCc4ccccc4)nc3c2)CC1	CHRM4 PAM 23
Cc1ccc(-n2ncc3c2CCCC3NC(=O)c2csnn2)cc1C (configuration not stated)	none
Cc1cccc(C)c1NC(=O)CS(=O)CC(=O)Nc1ccc(F)cc1F (configuration not stated)	none
CCOC(=O)N1CCC(N(CCN(C)C)C(=S)Nc2ccccc2OC)CC1	none
Nc1nc(COC(=O)c2ccco2)nc(Nc2ccccc2)n1	none
Cc1cc(C)n(-c2nc3c(c(=O)[nH]c(=O)n3C)n2CC(O)COc2ccc(Cl)cc2Cl)n1 (configuration not stated)	CHRM5 PAM 21.5
